Assay results published in ChEMBL document CHEMBL5620388, “Quinolone analogues of benzothiazinone: Synthesis, antitubercular structure-activity relationship and ADME profiling” (Eur J Med Chem, 2023).
Converted amounts (≈) assume the structure as drawn.

What was measured:
[1] = tested on: Mycobacterium tuberculosis; assay: Antimicrobial activity against Mycobacterium tuberculosis H37Rv expressing GFP supplemented with casitone/glucose/tyloxapol assessed as reduction in bacterial growth measured on day 14; assay type: functional; details: 336 h, time 14 day
Summary of the method: (§1)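 Line 1 medium is 7H9 with ADC and 0.05% Tween80. Line 2 medium is 7H9 with 0.03% casitone, 0.4% glucose and 0.05% tyloxapol. Incubated at 37 °C, 5% CO2, humidified. Fluorescence (ex 485/em 520) read at day 14 and normalised to rifampicin (2× MIC) and 5% DMSO controls. MIC90 is the lowest concentration giving >90% inhibition.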

[2] = tested on: Mycobacterium tuberculosis; assay: Antimicrobial activity against Mycobacterium tuberculosis H37Rv expressing GFP supplemented with albumin/dextrose/catalase/glucose/tween80 assessed as reduction in bacterial growth measured on day 14; assay type: functional; details: 336 h, time 14 day; summary of the method: as §1
[3] = Aqueous solubility of compound in PBS at pH6.5 incubated for 24 hrs by shake-flask method; assay type: physicochemical; details: pH 6.5
Summary of the method: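 Miniaturised shake-flask, 96-well: 4 µL of 10 mM DMSO stock dried down, then phosphate-buffered saline pH 6.5 added; shaken 24 h at 25 °C, centrifuged 3500 g for 15 min. Supernatant quantified by HPLC-DAD against a 10–220 µM calibration curve prepared in DMSO.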

[4] = Metabolic stability in rat liver microsome assessed as parent compound remaining after 30 mins by LC-MS/MS analysis; assay type: ADME; details: liver microsomes, read-out: Stability
Summary of the method: (§2)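 Compound at 1 µM incubated with liver microsomes at 0.4 mg/mL, 37 °C for 30 min. Human microsomes were mixed gender, rat were male IGS, mouse were male CD1. Quenched with ice-cold acetonitrile containing internal standard and centrifuged. Parent disappearance measured by LC-MS/MS, with half-life and clearance from standard equations.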

[5] = Metabolic stability in CD-1 mouse liver microsome assessed as intrinsic clearance measured for 30 mins by LC-MS/MS analysis; assay type: ADME; details: liver microsomes, read-out: CLH; summary of the method: as §2
[6] = Metabolic stability in CD-1 mouse liver microsome assessed as parent compound remaining after 30 mins by LC-MS/MS analysis; assay type: ADME; details: liver microsomes, read-out: Stability; summary of the method: as §2
[7] = Lipophilicity, log P of the compound in octanol/buffer incubated for 2 hrs under shaking condition by shake flask based HPLC-UV method; assay type: physicochemical
Summary of the method: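 LogD at pH 7.4 by miniaturised shake-flask in deep-well plates. Compound partitioned between equal volumes of 1-octanol and PBS pH 7.4, shaken vigorously 2 h at 25 °C. Phases separated, each analysed by HPLC-UV with diode array detection. LogD calculated from peak areas in octanol and buffer.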

[8] = Metabolic stability in rat liver microsome assessed as intrinsic clearance measured for 30 mins by LC-MS/MS analysis; assay type: ADME; details: liver microsomes, read-out: CLH; summary of the method: as §2
[9] = tested on: Mycobacterium tuberculosis; assay: Antitubercular activity against Mycobacterium tuberculosis H37Rv assessed as reduction in microbial growth measured for 14 days; assay type: functional; details: 336 h, time 14 day
Summary of the method: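 Strains were H37Rv, the fluoroquinolone-resistant GyrA G88C mutant, and the dprE1 P116S and C387S mutants. All were cultured in standard Middlebrook 7H9 with ADC supplement.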

[10] = Metabolic stability in human liver microsome assessed as parent compound remaining after 30 mins by LC-MS/MS analysis; assay type: ADME; details: liver microsomes, read-out: Stability; summary of the method: as §2
[11] = Metabolic stability in human liver microsome assessed as intrinsic clearance measured for 30 mins by LC-MS/MS analysis; assay type: ADME; details: liver microsomes, read-out: CLH; summary of the method: as §2
[12] = Cytotoxicity against HEK293 cells assessed as reduction in cell viability incubated for 20 hrs by resazurin staining based assay; assay type: toxicity; details: human
Summary of the method: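 HEK-293 cells grown in DMEM with 10% FBS, seeded at 5×10^3 cells/well into compound-containing plates, 20 h at 37 °C, 5% CO₂. Resazurin added for a further 3 h, fluorescence read at ex 560/em 590 nm. CC₅₀ from sigmoidal dose-response fit (variable top, bottom, slope) of inhibition vs log concentration. Highest concentration tested 32 µg/mL.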

Row | SMILES | MIC90 [1] [µM] | MIC90 [2] [µM] | further results
1 | O=C(O)c1c[nH]c2c([N+](=O)[O-])cc(C(F)(F)F)cc2c1=O | 62.5 (≈ 18.9 µg/mL) | > 125 | –
2 | O=C(NCCc1ccc(C(F)(F)F)cc1)c1c[nH]c2c([N+](=O)[O-])cc(C(F)(F)F)cc2c1=O | < 0.244 | < 0.244 | solubility thermodynamic at 24 h [3]: < 5 µM; remaining at 0.5 h [4]: 68%; microsomal CLint [5]: 33.3 µL/min/mg; remaining at 0.5 h [6]: 67%; logD at 2 h [7]: 4.4; microsomal CLint [8]: 33.2 µL/min/mg; MIC90 [9]: 0.9 µM; remaining at 0.5 h [10]: 68%; microsomal CLint [11]: 31.7 µL/min/mg; CC50 at 20 h [12]: > 20 µM
3 | O=C(NCc1cccc(Cl)c1)c1c[nH]c2c([N+](=O)[O-])cc(C(F)(F)F)cc2c1=O | > 125 | 2.99 (≈ 1.27 µg/mL) | –
4 | CCOC(=O)c1c[nH]c2c([N+](=O)[O-])cc(C(F)(F)F)cc2c1=O | < 0.244 | < 0.244 | –
5 | O=c1c(Br)c[nH]c2c([N+](=O)[O-])cc(C(F)(F)F)cc12 | 1.6 (≈ 0.539 µg/mL) | 16 (≈ 5.39 µg/mL) | –
6 | O=C(Nc1cccc(C(F)(F)F)c1)c1cnc2c([N+](=O)[O-])cc(C(F)(F)F)cc2c1Cl | 0.7 (≈ 0.325 µg/mL) | 31.2 (≈ 14.5 µg/mL) | –
7 | O=C(NCCc1ccc(F)cc1)c1c[nH]c2c([N+](=O)[O-])cc(C(F)(F)F)cc2c1=O | < 0.244 | 0.9 (≈ 0.381 µg/mL) | solubility thermodynamic at 24 h [3]: < 5 µM; remaining at 0.5 h [4]: 75%; microsomal CLint [5]: 48.8 µL/min/mg; remaining at 0.5 h [6]: 56%; logP at 2 h [7]: 4; microsomal CLint [8]: 23.4 µL/min/mg; MIC90 [9]: 2 µM; remaining at 0.5 h [10]: 73%; microsomal CLint [11]: 25.9 µL/min/mg; CC50 at 20 h [12]: > 20 µM
8 | O=C(NCCc1ccc(Cl)cc1)c1c[nH]c2c([N+](=O)[O-])cc(C(F)(F)F)cc2c1=O | < 0.244 | < 0.244 | solubility thermodynamic at 24 h [3]: < 5 µM; remaining at 0.5 h [4]: 80%; microsomal CLint [5]: 23 µL/min/mg; remaining at 0.5 h [6]: 76%; logD at 2 h [7]: 4.3; microsomal CLint [8]: 18.4 µL/min/mg; MIC90 [9]: 1.9 µM; remaining at 0.5 h [10]: 75%; microsomal CLint [11]: 24.3 µL/min/mg; CC50 at 20 h [12]: > 20 µM
9 | NNC(=O)c1c[nH]c2c([N+](=O)[O-])cc(C(F)(F)F)cc2c1=O | > 125 | > 125 | –
10 | O=C(NCc1ccc(F)cc1)c1c[nH]c2c([N+](=O)[O-])cc(C(F)(F)F)cc2c1=O | > 125 | 8.1 (≈ 3.32 µg/mL) | –
11 | Cc1ccc(CCNC(=O)c2c[nH]c3c([N+](=O)[O-])cc(C(F)(F)F)cc3c2=O)cc1 | > 125 | 0.244 (≈ 0.102 µg/mL) | –
12 | O=c1cc[nH]c2c([N+](=O)[O-])cc(C(F)(F)F)cc12 | 62.5 (≈ 16.1 µg/mL) | 16 (≈ 4.13 µg/mL) | –
13 | O=C(NCc1ccc(Cl)cc1)c1c[nH]c2c([N+](=O)[O-])cc(C(F)(F)F)cc2c1=O | > 125 | 7.4 (≈ 3.15 µg/mL) | –
14 | O=C(NCc1ccc(F)c(F)c1)c1c[nH]c2c([N+](=O)[O-])cc(C(F)(F)F)cc2c1=O | 7 (≈ 2.99 µg/mL) | 31.3 (≈ 13.4 µg/mL) | –
15 | O=C(NCc1ccccc1Cl)c1c[nH]c2c([N+](=O)[O-])cc(C(F)(F)F)cc2c1=O | 0.5 (≈ 0.213 µg/mL) | 0.8 (≈ 0.341 µg/mL) | –
16 | O=C(NCc1cccc(F)c1)c1c[nH]c2c([N+](=O)[O-])cc(C(F)(F)F)cc2c1=O | 0.5 (≈ 0.205 µg/mL) | 3 (≈ 1.23 µg/mL) | –
17 | Cc1cccc(CNC(=O)c2c[nH]c3c([N+](=O)[O-])cc(C(F)(F)F)cc3c2=O)c1 | < 0.244 | 2.9 (≈ 1.18 µg/mL) | –
18 | NNC(=O)c1ccncc1 [ISONIAZID] | – | – | MIC90 [9]: 3.5 µM
19 | COc1c(N2C[C@@H]3CCCN[C@@H]3C2)c(F)cc2c(=O)c(C(=O)O)cn(C3CC3)c12 [MOXIFLOXACIN] | – | – | MIC90 [9]: 0.1 µM
20 | CO[C@H]1/C=C/O[C@@]2(C)Oc3c(C)c(O)c4c(O)c(c(/C=N/N5CCN(C)CC5)c(O)c4c3C2=O)NC(=O)/C(C)=C\C=C\[C@H](C)[C@H](O)[C@@H](C)[C@@H](O)[C@@H](C)[C@H](OC(C)=O)[C@@H]1C [RIFAMPIN] | 0.01 (≈ 0.00823 µg/mL) | 0.01 (≈ 0.00823 µg/mL) | –
